Measured values as given in PubChem BioAssay.
Active and inactive are the calls of the source.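 The calls were made as follows, unless noted: active = Her2 level under about 52% in both replicate screens, with viability over 70% of control (limit read from the data); inconclusive = Her2 under the limit in one screen only, or viability under 70%; inactive = Her2 level above the set limit.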

How the values were obtained:
[1] = Her2 expression decrease, cell viability multiplex – SKBR3 breast tumor cells, AlphaScreen, ATP viability, primary screen (AID 461); details: SKBR3 Her2 protein level, 18-24 h, measured here: SKBR3 viability, ATP luminescence, at 10 µM;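 as to Her2 level: lower value means less Her2 protein in the cells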;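 as to viability: percent of carrier control wells set as 100% viability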
[2] = target: Receptor tyrosine-protein kinase erbB-2 (Homo sapiens) (UniProt P04626); assay: as above; details: 18-24 h, at 10 µM, stronger effect = lower value
Sequence of Receptor tyrosine-protein kinase erbB-2 (Homo sapiens) (P04626 whole entry, looked up): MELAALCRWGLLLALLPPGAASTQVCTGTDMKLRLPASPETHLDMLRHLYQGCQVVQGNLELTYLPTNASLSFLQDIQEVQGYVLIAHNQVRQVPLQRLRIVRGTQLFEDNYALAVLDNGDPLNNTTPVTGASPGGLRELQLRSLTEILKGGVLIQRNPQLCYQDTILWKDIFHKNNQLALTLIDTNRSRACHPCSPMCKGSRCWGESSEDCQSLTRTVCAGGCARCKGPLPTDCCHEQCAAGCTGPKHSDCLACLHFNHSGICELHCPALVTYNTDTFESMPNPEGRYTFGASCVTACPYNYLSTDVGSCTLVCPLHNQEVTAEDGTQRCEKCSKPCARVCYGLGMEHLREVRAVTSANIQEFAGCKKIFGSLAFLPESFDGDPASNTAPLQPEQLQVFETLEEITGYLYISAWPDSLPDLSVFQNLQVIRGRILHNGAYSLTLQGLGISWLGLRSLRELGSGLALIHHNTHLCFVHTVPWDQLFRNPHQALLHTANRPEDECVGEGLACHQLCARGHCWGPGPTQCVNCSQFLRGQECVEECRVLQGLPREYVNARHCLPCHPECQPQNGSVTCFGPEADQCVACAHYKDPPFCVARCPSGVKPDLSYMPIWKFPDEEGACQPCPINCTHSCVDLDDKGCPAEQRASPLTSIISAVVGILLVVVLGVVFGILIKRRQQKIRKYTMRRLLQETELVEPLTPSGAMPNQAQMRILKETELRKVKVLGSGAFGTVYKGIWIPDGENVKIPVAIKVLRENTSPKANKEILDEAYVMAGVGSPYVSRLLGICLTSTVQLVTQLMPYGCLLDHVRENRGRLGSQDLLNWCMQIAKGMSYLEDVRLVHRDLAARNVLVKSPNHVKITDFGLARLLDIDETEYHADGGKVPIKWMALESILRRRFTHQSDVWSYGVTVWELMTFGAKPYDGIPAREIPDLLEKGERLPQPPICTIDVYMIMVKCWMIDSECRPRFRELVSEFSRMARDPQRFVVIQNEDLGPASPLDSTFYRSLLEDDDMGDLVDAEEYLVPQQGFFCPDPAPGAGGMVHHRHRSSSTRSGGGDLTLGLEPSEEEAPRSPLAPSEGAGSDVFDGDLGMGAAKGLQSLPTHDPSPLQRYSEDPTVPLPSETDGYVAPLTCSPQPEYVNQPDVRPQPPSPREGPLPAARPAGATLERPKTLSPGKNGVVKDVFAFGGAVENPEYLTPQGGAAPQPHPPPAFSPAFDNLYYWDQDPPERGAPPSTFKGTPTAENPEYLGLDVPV

[3] = reduced viability of SK-BR-3 breast cancer cells – cell-based, 24 h, human, pilot screen (AID 572;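 active = viability at or below 10% of carrier control in both of two separate runs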;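 also: compound exposure lasted between 18 and 24 h rather than exactly 24 h; 100% = carrier-treated control wells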); details: SK-BR-3 viability, CellTiter-Glo luminescence, at 10 µM, stronger effect = lower value
[4] = HUVEC growth inhibition – cell-based, human, primary screen (AID 575;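 active = viability at or below 30% in both replicate assays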;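 also: 100% = median of untreated cell wells with 0.1% DMSO on each plate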); details: HUVEC proliferation, CellTiter-Glo luminescence, 72 h; at 10 µM; stronger effect = lower value
Outline: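 Assay system: primary human umbilical vein endothelial cells / Buffer or medium: endothelial basal medium with 2% FBS plus growth supplements / Compound dosing: one dose, 10 µM final, 0.1% DMSO / Timing: 72 h treatment at 37 °C / Signal: CTG luminescence / Benchmarks: 32 DMSO-only cell-control wells (high), 32 MePR drug-control wells (low) per plate / Plate: collagen-coated 384-well format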

[5] = H69AR cell proliferation blockers – human, duplicate replicates, primary screen (AID 580;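 active = viability at or under a set limit in both replicates, limit being median viability minus 3 SD, cut at about 48% in these data, passing the limit was not always enough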;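 also: 100% = mean luminescence of untreated wells and 0% = no signal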); details: H69AR lung tumor cells viability, ATP luminescence, 72 h; at 10 µM; stronger effect = lower value
[6] = MRP1 drug-resistance reversers in H69AR cells – cell-based, doxorubicin co-treatment, pilot screen (AID 601;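 active = viability loss from added drug above about 55%, and viability with drug at most 40%, in both replicates, limit read from the data, passing the limit was not always enough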); details: CellTiter-Glo, 72 h, at 10 µM; for differential viability (reversal): stronger effect = higher value
[7] = yeast transport mutant growth inhibition pilot in 384-well plates, post-Golgi transport modulator project (AID 636; in the data active = inhibition above about 31%); details: absorbance 615 nm, about 18 h, stronger effect = higher value
[8] = growth suppression of yeast trafficking mutant, preliminary HTS, modulators of trafficking downstream of Golgi apparatus project, 1536-format plate, OD 615 nm (AID 637; in the data active = inhibition above about 30%); details: yeast transport mutant growth, absorbance 615 nm, 18 h; stronger effect = higher value
[9] = H69AR cells + 2 uM doxorubicin, measured here: viability with 2 uM doxorubicin, stronger effect = lower value
[10] = H69AR cells, compound alone cytotoxicity

COc1cccc(CNC(=O)C2CCN(S(=O)(=O)c3ccc(F)cc3)CC2)c1
viability [1]: 128%
Her2 level [2]: 98.5% (inactive)
viability [3]: 128% (inactive)
viability [4]: 95.1% (inactive)
viability [5]: 97.5% (inactive)
differential viability (reversal) ([6]; H69AR cells + 2 uM doxorubicin): -7.57% (inactive)
viability [6, 9]: 105%
viability [6, 10]: 97.5%
inhibition [7]: -2.37% (inactive)
inhibition [8]: 0.48% (inactive)

O=c1c2nnn(Cc3ccccc3)c2ncn1-c1ccccc1
viability [1]: 103%
Her2 level [2]: 90.5% (inactive)
viability [3]: 103% (inactive)
viability [4]: 111% (inactive)
viability [5]: 108% (inactive)
differential viability (reversal) ([6]; H69AR cells + 2 uM doxorubicin): 5.12% (inactive)
viability [6, 9]: 103%
viability [6, 10]: 108%
inhibition [7]: -6.27% (inactive)
inhibition [8]: 4.1% (inactive)

COCCN1C(=O)C(=O)/C(=C(/O)c2cccc(OC)c2)C1c1ccncc1 (stereo not given)
viability [1]: 99%
Her2 level [2]: 104% (inactive)
viability [3]: 99% (inactive)
viability [4]: 101% (inactive)
viability [5]: 93% (inactive)
differential viability (reversal) ([6]; H69AR cells + 2 uM doxorubicin): -3.51% (inactive)
viability [6, 9]: 96.5%
viability [6, 10]: 93%
inhibition [7]: -0.26% (inactive)
inhibition [8]: 3.64% (inactive)

COC(=O)C1=C(N)Oc2cc(C)[nH]c(=O)c2C1c1ccncc1 (stereo not given)
viability [1]: 132%
Her2 level [2]: 106% (inactive)
viability [3]: 132% (inactive)
viability [4]: 94.4% (inactive)
viability [5]: 94.7% (inactive)
differential viability (reversal) ([6]; H69AR cells + 2 uM doxorubicin): 7.35% (inactive)
viability [6, 9]: 87.3%
viability [6, 10]: 94.7%
inhibition [7]: -0.79% (inactive)
inhibition [8]: 5% (inactive)

CCCn1c2ccccc2c2nnc(SCC(=O)OCC)nc21
viability [1]: 95%
Her2 level [2]: 78.5% (inactive)
viability [3]: 95% (inactive)
viability [4]: 88.8% (inactive)
viability [5]: 91.2% (inactive)
differential viability (reversal) ([6]; H69AR cells + 2 uM doxorubicin): 11% (inactive)
viability [6, 9]: 80.2%
viability [6, 10]: 91.2%
inhibition [7]: -0.66% (inactive)
inhibition [8]: 3.64% (inactive)

O=C(c1ccco1)N1CCN(C(=O)C2CCN(S(=O)(=O)c3cccc4nsnc34)CC2)CC1
viability [1]: 98.5%
Her2 level [2]: 102% (inactive)
viability [3]: 98.5% (inactive)
viability [4]: 104% (inactive)
viability [5]: 83.5% (inactive)
differential viability (reversal) ([6]; H69AR cells + 2 uM doxorubicin): 8.47% (inactive)
viability [6, 9]: 75%
viability [6, 10]: 83.5%
inhibition [7]: -4.27% (inactive)
inhibition [8]: -1.48% (inactive)

CCOC(=O)c1cnc(SCC)[nH]c1=O
viability [1]: 84.5%
Her2 level [2]: 101% (inactive)
viability [3]: 84.5% (inactive)
viability [4]: 84.4% (inactive)
viability [5]: 97% (inactive)
differential viability (reversal) ([6]; H69AR cells + 2 uM doxorubicin): -5.68% (inactive)
viability [6, 9]: 103%
viability [6, 10]: 97%
inhibition [7]: -1.92% (inactive)
inhibition [8]: -8% (inactive)

Cc1cc2c(=O)n(CC(=O)N3CCN(c4ccccc4)CC3)cnc2s1
viability [1]: 92%
Her2 level [2]: 78% (inactive)
viability [3]: 92% (inactive)
viability [4]: 100% (inactive)
viability [5]: 96.5% (inactive)
differential viability (reversal) ([6]; H69AR cells + 2 uM doxorubicin): 8.25% (inactive)
viability [6, 9]: 88.2%
viability [6, 10]: 96.5%
inhibition [7]: -2.11% (inactive)
inhibition [8]: 0.18% (inactive)

COc1ccc(CCn2c(NCCCN3CCOCC3)nc3c2c(=O)[nH]c(=O)n3C)cc1
viability [1]: 84.5%
Her2 level [2]: 86% (inactive)
viability [3]: 84.5% (inactive)
viability [4]: 76.6% (inactive)
viability [5]: 87.3% (inactive)
differential viability (reversal) ([6]; H69AR cells + 2 uM doxorubicin): 0.365% (inactive)
viability [6, 9]: 86.9%
viability [6, 10]: 87.3%
inhibition [7]: 4.13% (inactive)
inhibition [8]: 30.3% (active)

O=c1cc(CSc2ccccn2)c2ccccc2[nH]1
viability [1]: 91.5%
Her2 level [2]: 76% (inactive)
viability [3]: 91.5% (inactive)
viability [4]: 85.2% (inactive)
viability [5]: 93.1% (inactive)
differential viability (reversal) ([6]; H69AR cells + 2 uM doxorubicin): 8.09% (inactive)
viability [6, 9]: 85.1%
viability [6, 10]: 93.1%
inhibition [7]: -4.46% (inactive)
inhibition [8]: 4.13% (inactive)
